Shown are actives, neighbours in structure and some others; about 4.5% of the full set was active somewhere.
TAAR1 ag = agonists of human TAAR1; Q96RJ0; CHO RD-HGA16 TAAR1, Fluo-8 calcium fluorescence; vehicle wells 0%, saturating PEA agonist 100%; activation, % at 3 µM; 0.99% of 360,000 active; AID 624467;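 active = activation above the mean activation of all test compounds in the run plus 3 SD, cut at about 38% in these data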
Target sequence (Q96RJ0 whole entry, looked up): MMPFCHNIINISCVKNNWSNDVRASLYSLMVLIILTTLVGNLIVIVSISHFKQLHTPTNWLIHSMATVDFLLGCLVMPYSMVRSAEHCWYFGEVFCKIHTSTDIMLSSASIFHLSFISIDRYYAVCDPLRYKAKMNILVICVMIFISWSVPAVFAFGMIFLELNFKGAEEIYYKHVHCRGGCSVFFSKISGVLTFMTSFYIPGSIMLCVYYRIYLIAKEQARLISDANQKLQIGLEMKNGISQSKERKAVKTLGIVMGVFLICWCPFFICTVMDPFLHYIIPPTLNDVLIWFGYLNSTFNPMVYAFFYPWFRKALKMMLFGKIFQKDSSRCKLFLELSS
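Repeats: no replicates (n 1) | Material: CHO-derived RD-HGA16 cells with stable Gα16 and human TAAR1 | Technique: Kinetic Fluo-8 calcium fluorescence | Schedule: 17-24 h seeding, 75 min 37 °C dye, 30 min RT | Evaluation: % activation from peak over basal fluorescence ratio, DMSO-to-PEA scaled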
OX1R antag-1 = antagonists of human orexin 1 receptor (OX1R) | 1.8% of 330,000 active | inhibition, % at 6.6 µM | AID 485270 | O43613 | OX1R-expressing cells, FRET antagonist read-out; in the data active = inhibition mostly above about 38%, no sharp cut-off; inactive = mostly below about 40%;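 note: 0% = agonist challenge alone and 100% = reference antagonist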
Target sequence (O43613 whole entry, looked up): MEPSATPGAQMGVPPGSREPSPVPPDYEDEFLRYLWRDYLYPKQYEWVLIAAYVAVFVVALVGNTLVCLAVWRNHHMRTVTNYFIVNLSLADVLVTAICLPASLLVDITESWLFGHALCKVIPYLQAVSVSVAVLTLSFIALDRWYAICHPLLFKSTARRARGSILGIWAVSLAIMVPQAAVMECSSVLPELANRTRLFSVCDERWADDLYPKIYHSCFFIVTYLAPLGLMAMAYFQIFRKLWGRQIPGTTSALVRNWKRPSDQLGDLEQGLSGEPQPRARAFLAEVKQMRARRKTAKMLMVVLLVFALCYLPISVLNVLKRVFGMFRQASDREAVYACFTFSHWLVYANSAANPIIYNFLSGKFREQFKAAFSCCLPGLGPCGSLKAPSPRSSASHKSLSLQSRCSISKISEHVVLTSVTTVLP
CHO parental Ca = signal in parental CHO cells, OX1R antagonist counter-screen; parental CHO-K1, ATP-induced calcium, Fluo-8 fluorescence; inhibition, % at 5.6 µM; 0.63% of 330,000 active;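 active = inhibition above that plate's mean sample inhibition plus 3 SD, cut at about 26% in these data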;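 note: 0% = ATP-challenged DMSO wells and 100% = DMSO wells without ATP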
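Assay system: parental CHO cells; Read-out basis: percent inhibition of ATP-evoked calcium rise, normalized to controls; Benchmarks: ATP and no-ATP DMSO wells; Compound dosing: single nominal dose of 5.6 µM per compound; Signal: Fluo-8 calcium dye fluorescence; Also added: ATP as calcium-mobilizing challenge; Repeats: singlicate.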
GPR7 antag = antagonists of human GPR7 (neuropeptides B/W receptor 1). P48145. AID 1861. inhibition, % at 4.4 µM. GPR7-expressing cells, fluorescence antagonist assay. 1.1% of 290,000 active; in the data active = inhibition above about 16%, passing the limit was not always enough;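 note: cells stimulated with the agonist NPW; 0% = agonist with vehicle and 100% = vehicle without agonist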
OX1R antag-2 = human HCRTR1 antagonism; 0.43% of 330,000 active; inhibition, % at 5 µM; CHO/OX1R cells, Fluo-8 calcium fluorescence, orexin A; AID 434989; O43613;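 active = inhibition above its plate's threshold, mean inhibition of all tested compounds on the plate plus 3 SD, cut at about 37% in these data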;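 note: 0% = orexin A challenge wells and 100% = SB-334867-A antagonist wells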
TAAR1 antagonist = antagonists of human TAAR1 | CHO RD-HGA16 TAAR1, Fluo-8 calcium fluorescence, antagonist | inhibition, % at 3 µM | 1.5% of 360,000 active | AID 624466;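 active = inhibition above a per-plate cutoff, the mean inhibition of test compounds on that plate plus 3 SD, cut at about 49% in these data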;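 note: 0% = DMSO plus EC80 beta-PEA response and 100% = DMSO alone without agonist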
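Test system: CHO RD-HGA16 cells bearing hTAAR1 | Reagent: β-PEA, EC80 | Compound dosing: 3 µM, single point | Schedule: Dye loading 75 min at 37 °C, then 30 min room temperature | Signal: Calcium fluorescence with Fluo-8 | Evaluation: Percent inhibition of PEA-evoked calcium signal, max/basal emission ratio | Control set: DMSO-only wells and EC80 β-PEA-stimulated wells | Repeats: Singlicate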
TAAR1 ag conf = confirmation of human TAAR1 agonists; AID 651783; 82% of 2,400 active; CHO RD-HGA16 TAAR1, Fluo-8 calcium fluorescence; scaled: DMSO 0%, maximal phenethylamine 100%; activation, % at 3 µM; shares compounds with TAAR1 ag;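 active = activation above a cutoff set at the run's mean compound activation plus 3 SD, cut at about 39% in these data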
Ga16 nonsel ag = counter-screen for TAAR1 agonists: nonselective agonists in parental cells. AID 651787. 50% of 2,400 active. activation, % at 3 µM. shares compounds with TAAR1 ag. CHO-Ga16 parental, Fluo-8 calcium fluorescence; normalized to maximal ATP response, DMSO zero;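 active = activation above the run cutoff, the mean activation over all tested wells plus 3 SD, cut at about 12% in these data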;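 note: 0% = DMSO wells and 100% = maximal ATP response on the peak over basal ratio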
TAAR1 desens = counter-screen for human TAAR1 agonists: agonists that desensitize TAAR1; shares compounds with TAAR1 ag; CHO RD-HGA16 hTAAR1, Fluo-8 calcium, beta-PEA response inhibition; inhibition, % at 3 µM; 46% of 2,400 active; AID 651951;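 active = inhibition above the run cutoff, the mean inhibition of all test compounds plus 3 SD, cut at about 49% in these data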;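 note: beta-PEA stimulus applied at its EC80; loss of beta-PEA calcium signal after compound pretreatment read as receptor desensitization; 0% = DMSO with beta-PEA at EC80 and 100% = DMSO alone without agonist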
Ga16 antag count = nonselective Ga16 antagonist in TAAR1 agonist counter-screen. AID 651952. CHO-Ga16 ATP-induced calcium, Fluo-8 fluorescence. shares compounds with TAAR1 ag. 39% of 2,400 active. inhibition, % at 3 µM;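 active = inhibition above the plate's mean compound inhibition plus 3 SD, computed per plate, cut at about 22% in these data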;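 note: 0% = EC80 ATP with DMSO and 100% = DMSO wells without ATP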
Active calls of the source: *; · = no result shown.

SMILES | TAAR1 ag | OX1R antag-1 | CHO parental Ca | GPR7 antag | OX1R antag-2 | TAAR1 antagonist | TAAR1 ag conf | Ga16 nonsel ag | TAAR1 desens | Ga16 antag count
CC(Cc1ccccc1Sc1ccccc1)N(C)C (configuration not stated) | 48* | -1 | -24 | -4 | -19 | 9 | 70* | 2 | 12 | 10
N#Cc1ccc(NC(=S)N2Cc3cc(Br)ccc3-n3nncc3C2)cc1 | 8 | · | · | · | · | 9 | · | · | · | ·
Cn1cccc1CNCCc1ccc(F)cc1 | 49* | 11 | -11 | -3 | -24 | 32 | 82* | 9 | 54* | 7
COc1ccc(CCNCc2ccncc2)cc1 | 46* | 12 | -17 | 2 | -17 | 0 | 67* | 3 | 28 | 5
O=C1NC(=O)C(=Cc2ccc(-c3ccc(F)cc3O)o2)C(=O)N1 | 105* | 25 | -1 | 11 | -13 | 85* | 109* | 61* | 88* | 68*
O=C(NCCN1CCC2(CC1)C(=O)NCN2c1ccccc1)c1ccc(F)cc1 | 98* | · | · | · | · | 100* | 63* | 50* | 95* | 79*
CNC(C)Cc1ccccc1 (configuration not stated) | 63* | 2 | -11 | · | -4 | 66* | 94* | 19* | 83* | 9
O=C(O)C(Br)Br | 1 | · | · | · | · | -3 | · | · | · | ·
O=C(N=Nc1c(O)[nH]c(=O)[nH]c1=O)C1COc2ccccc2O1 (configuration not stated) | -2 | 2 | 3 | -1 | -2 | 10 | · | · | · | ·
OC1CN2CCC(O)C2C(O)C1O (configuration not stated) | 1 | · | · | · | · | -9 | · | · | · | ·
CCOC(=O)c1cccc(C2=C(CNC(=O)c3nccs3)[C@H]3CC[C@@H](C2)N3Cc2ccccc2)c1 | 0 | · | · | · | · | -16 | · | · | · | ·
FC(F)(F)Oc1ccc(C2NCc3ccccc3-n3cccc32)cc1 (configuration not stated) | 8 | 17 | -19 | 11 | -42 | 16 | · | · | · | ·
CCCCN1C(=O)NC(=O)C2(Cc3c(nc4c(C)cccn4c3=O)N3CCc4ccccc4C32)C1=O (configuration not stated) | 57* | 1 | -29 | 3 | -30 | 38 | 72* | 28* | 49* | 27*
CN1CC(C(=O)c2ccc(Cl)cc2)C(c2ccccc2F)C1 (configuration not stated) | 45* | 4 | -26 | 3 | -18 | -8 | 74* | 5 | 34 | 13
CC(C)C[C@@H]1COc2cccc(N3CCN(C)CC3)c2S(=O)(=O)N1 | 1 | · | · | · | · | -3 | · | · | · | ·
c1ccc(CCN2CCC3CCNC3C2)cc1 (configuration not stated) | 3 | · | · | · | · | -8 | · | · | · | ·
CCCCCSc1cc(OC)c(CCN(C)C)cc1OC | 24 | -2 | -18 | 18 | -10 | 11 | · | · | · | ·
CC1=C2C(=O)C3C(CC=C4CC(O)CCC43C)C2CCC12OC1CC(C)CNC1C2C (configuration not stated) | 1 | · | · | -13 | · | -16 | · | · | · | ·
CN1/C(=C\C=C2C(=O)NC(=S)NC2=O)C(C)(C)c2ccccc21 | 308* | · | · | 4 | · | 95* | 191* | 208* | 90* | 92*
C/C=C1\NC(=O)[C@@H](NC(=O)[C@H](CCc2ccc(O)cc2)NC(=O)[C@H](C)NC(=O)[C@H](O)CO)[C@@H](C)OC(=O)[C@H](C(C)C)NC(=O)[C@H](Cc2ccc(O)cc2)N(C)C(=O)[C@H](Cc2ccccc2)N2C(=O)C(CC[C@H]2O)NC1=O (some centres not stated) | 2 | -6 | -3 | · | 2 | 5 | · | · | · | ·
CN1CCc2cc(O)cc3c2[C@H]1Cc1ccc(O)c(O)c1-3 | 2 | 25 | 11 | · | 7 | -7 | · | · | · | ·
CCCC1(CC(C)CC)C(=O)NC(=O)NC1=O (configuration not stated) | 51* | · | · | · | · | 4 | 78* | 0 | 25 | 10
O=c1[nH]c(O)c(N=Nc2cc(C(F)(F)F)ccc2Cl)c(=O)[nH]1 | -3 | 35 | -10 | -1 | -22 | 8 | · | · | · | ·
Fc1cccc(-c2ccc3c(c2)CN(C(=S)NCCc2ccccc2)Cc2cnnn2-3)c1 | 5 | · | · | · | · | -7 | · | · | · | ·
COc1cccc(C)c1NC1=NCCO1 | 87* | · | · | · | · | 61* | 92* | 1 | 87* | -3
SMILES | TAAR1 ag | OX1R antag-1 | CHO parental Ca | GPR7 antag | OX1R antag-2 | TAAR1 antagonist | TAAR1 ag conf | Ga16 nonsel ag | TAAR1 desens | Ga16 antag count
O=C(NCCN1CCC2(CC1)C(=O)NCN2c1ccccc1)c1ccc2ccccc2c1 | 112* | · | · | · | · | 105* | 91* | 66* | 107* | 101*
O=c1[nH]c2ccccc2n1C1CCN(C(c2ccccc2OC(F)(F)F)c2nnnn2Cc2ccccc2)CC1 (configuration not stated) | 2 | · | · | · | · | 40 | · | · | · | ·
COc1ccccc1CCNCc1ccc(OC)c(OC)c1OC | 62* | 0 | -25 | 1 | -21 | 55* | 85* | 3 | 74* | 0
Cc1ccccc1CCNCc1cc2cccc(C)c2[nH]c1=O | 108* | 8 | -15 | -5 | -54 | 86* | 112* | 17* | 98* | 7
CN1C[C@H](CO)C[C@@H]2c3cccc4[nH]cc(c34)C[C@H]21 | 42* | 2 | -6 | -13 | -11 | 1 | 57* | 0 | 20 | -4
O=C(NCCN1CCC2(CC1)C(=O)NCN2c1ccccc1)c1ccc(Cl)cc1 | 108* | · | · | · | · | 105* | 92* | 72* | 106* | 100*
c1ccc2c(NC3=NCCS3)cccc2c1 | 43* | 27 | -31 | -5 | -40 | -1 | 82* | 15* | 47 | 5
Cc1ccc(N2C(=O)NC(=O)/C(=C\C=C\c3ccco3)C2=O)cc1C | 54* | 11 | -3 | -8 | -7 | 35 | 76* | 48* | 69* | 29*
Cc1cc(N2CCNC[C@H]2C)ccc1N1CC[C@@H](O)C1 | 3 | · | · | · | · | -16 | · | · | · | ·
CCOc1ccc(-n2c(-c3ccoc3)nc3ccccc3c2=O)cc1 | 7 | 22 | -13 | 4 | -21 | 5 | · | · | · | ·
